Columns and labels:
Format in all cases: functional, cell-based
A549 = test: Antiproliferative activity against human A549 cells after 72 hrs by MTT assay; conditions: A549, 72 h
In short: (§1)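 MTT proliferation assay; cells exposed to compounds for 72 h. IC50 is the concentration inhibiting tumor cell proliferation by 50%. Means ± SDs of three independent experiments. 5-Fluorouracil used as positive control.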

MCF7 = test: Antiproliferative activity against human MCF7 cells after 72 hrs by MTT assay; conditions: MCF7, 72 h; in short: as §1
PC-3 = test: Antiproliferative activity against human PC3 cells after 72 hrs by MTT assay; conditions: PC-3, 72 h; in short: as §1
B16-F10 = test: Antiproliferative activity against mouse B16/F10 cells after 72 hrs by MTT assay; conditions: B16-F10, 72 h; in short: as §1

SMILES: CCCCCCCCNC[C@@H]1OC[C@H](N)[C@H]1O
- IC50 (A549): 71.8 µM
- IC50 (MCF7): > 128 µM
- IC50 (PC-3): 13 µM
- IC50 (B16-F10): > 128 µM

SMILES: CCCCCCCCCNC[C@@H]1OC[C@H](N)[C@H]1O
- IC50 (A549): > 128 µM
- IC50 (MCF7): 60.3 µM
- IC50 (PC-3): 7.65 µM
- IC50 (B16-F10): > 128 µM

SMILES: CCCCCCCCCCNC[C@@H]1OC[C@H](N)[C@@H]1O
- IC50 (A549): 47.8 µM
- IC50 (MCF7): 34.2 µM
- IC50 (PC-3): 11.9 µM
- IC50 (B16-F10): 29.6 µM

SMILES: CCCCCCCCCCCCCCNC[C@@H]1OC[C@H](N)[C@H]1O
- IC50 (A549): 19.9 µM
- IC50 (MCF7): 8.83 µM
- IC50 (PC-3): 1.99 µM
- IC50 (B16-F10): 64.2 µM

SMILES: CCCCCCCNC[C@@H]1OC[C@H](N)[C@H]1O
- IC50 (A549): > 128 µM
- IC50 (MCF7): > 128 µM
- IC50 (PC-3): > 128 µM
- IC50 (B16-F10): > 128 µM

SMILES: CCCCCCCCCCCNC[C@@H]1OC[C@H](N)[C@@H]1O
- IC50 (A549): 11.1 µM
- IC50 (MCF7): 6.77 µM
- IC50 (PC-3): 3.33 µM
- IC50 (B16-F10): 19.3 µM

SMILES: CCCCCCCCCNC[C@@H]1OC[C@H](N)[C@@H]1O
- IC50 (A549): 22.1 µM
- IC50 (MCF7): 12.5 µM
- IC50 (PC-3): 2.03 µM
- IC50 (B16-F10): 55.2 µM

SMILES: CCCCCCCCCCNC[C@@H]1OC[C@H](N)[C@H]1O
- IC50 (A549): > 128 µM
- IC50 (MCF7): 42.7 µM
- IC50 (PC-3): > 128 µM
- IC50 (B16-F10): > 128 µM

Source: ChEMBL document CHEMBL4184090, “Discovery of novel jaspine B analogues as autophagy inducer” (Bioorg Med Chem Lett, 2018)
